Converted amounts (≈) assume the structure as drawn.
How the values were obtained:
Format in all cases: functional
Streptococcus pneumoniae [1] = experiment: Antibacterial activity against penicillin-susceptible Streptococcus pneumoniae PU09 harboring mef gene assessed as reduction in microbial growth
Streptococcus pneumoniae [2] = experiment: Bactericidal activity against MLSB-resistant Streptococcus pneumoniae 07P390 harboring ermB gene assessed as reduction in microbial growth
How it was run: (§1)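 Bacteria were exposed to 1- to 8-fold their MIC of test sample, then transferred to fresh culture medium without antibacterial compound and incubated for the required time. Colonies were then counted. MBC is the lowest concentration giving a reduction in colony number of >3 Log₁₀.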

Haemophilus influenzae [3] = experiment: Antibacterial activity against azithromycin-susceptible Haemophilus influenzae ATCC 49247 assessed as reduction in microbial growth
Staphylococcus aureus [4] = experiment: Bactericidal activity against MLSB/methicillin/ciprofloxacin-resistant Staphylococcus aureus PU32 harboring ermA gene; how it was run: as §1
Streptococcus pyogenes [5] = experiment: Ratio of MBC to MIC against MLSB-resistant Streptococcus pyogenes 12-206 harboring ermA gene
Streptococcus pneumoniae [6] = experiment: Bactericidal activity against Erythromycin-susceptible Streptococcus pneumoniae ATCC 49619
How it was run: (§2)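 Bacteria were exposed to 1- to 8-fold MIC of the sample, then transferred to fresh medium without antibacterial. After further incubation, colonies were counted. MBC was taken as the lowest concentration giving a >3 log10 reduction in colony number.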

Streptococcus pneumoniae [7] = experiment: Bactericidal activity against penicillin-susceptible Streptococcus pneumoniae PU09 harboring mef gene; how it was run: as §1
Streptococcus pneumoniae [8] = experiment: Antibacterial activity against MLSB-resistant Streptococcus pneumoniae 07P390 harboring ermB gene assessed as reduction in microbial growth
Streptococcus pneumoniae [9] = experiment: Ratio of MBC to MIC against penicillin-susceptible Streptococcus pneumoniae PU09
Staphylococcus aureus [10] = experiment: Ratio of MBC to MIC against MLSB/methicillin/ciprofloxacin-resistant Staphylococcus aureus PU32 harboring ermA gene
Staphylococcus aureus [11] = experiment: Bactericidal activity against MLSB/methicillin-resistant Staphylococcus aureus 15B196; how it was run: as §1
Streptococcus pyogenes [12] = experiment: Antibacterial activity against MLSB-resistant Streptococcus pyogenes 12-206 harboring ermA gene assessed as reduction in microbial growth
Staphylococcus aureus [13] = experiment: Antibacterial activity against MLSB/methicillin-resistant Staphylococcus aureus 15B196 assessed as reduction in microbial growth
Streptococcus pneumoniae [14] = experiment: Ratio of MBC to MIC against Erythromycin-susceptible Streptococcus pneumoniae ATCC 49619
Haemophilus influenzae [15] = experiment: Bactericidal activity against azithromycin-susceptible Haemophilus influenzae ATCC 49247; how it was run: as §2
Streptococcus pyogenes [16] = experiment: Bactericidal activity against MLSB-resistant Streptococcus pyogenes 12-206 harboring ermA gene; how it was run: as §1
Haemophilus influenzae [17] = experiment: Ratio of MBC to MIC against azithromycin-susceptible Haemophilus influenzae ATCC 49247
Streptococcus pneumoniae [18] = experiment: Antibacterial activity against Erythromycin-susceptible Streptococcus pneumoniae ATCC 49619 assessed as reduction in microbial growth
Staphylococcus aureus [19] = experiment: Antibacterial activity against MLSB/methicillin/ciprofloxacin-resistant Staphylococcus aureus PU32 harboring ermA gene assessed as reduction in microbial growth

Compound	MIC (Streptococcus pneumoniae [1]) [µg/mL]	MBC (Streptococcus pneumoniae [2]) [µg/mL]	MIC (Haemophilus influenzae [3]) [µg/mL]	MBC (Staphylococcus aureus [4]) [µg/mL]	Ratio (Streptococcus pyogenes [5])	MBC (Streptococcus pneumoniae [6]) [µg/mL]	MBC (Streptococcus pneumoniae [7]) [µg/mL]	MIC (Streptococcus pneumoniae [8]) [µg/mL]	Ratio (Streptococcus pneumoniae [9])	Ratio (Staphylococcus aureus [10])	MBC (Staphylococcus aureus [11]) [µg/mL]	MIC (Streptococcus pyogenes [12]) [µg/mL]	MIC (Staphylococcus aureus [13]) [µg/mL]	Ratio (Streptococcus pneumoniae [14])	MBC (Haemophilus influenzae [15]) [µg/mL]	MBC (Streptococcus pyogenes [16]) [µg/mL]	Ratio (Haemophilus influenzae [17])	MIC (Streptococcus pneumoniae [18]) [µg/mL]	MIC (Staphylococcus aureus [19]) [µg/mL]
CC[C@H]1OC(=O)[C@H](C)[C@@H](OC(=O)Cc2ccccn2)[C@H](C)[C@@H](O[C@@H]2O[C@H](C)C[C@H](N(C)C)[C@H]2O)[C@](C)(OC(=O)CCNCCC#Cc2ccc3c(c2)c(=O)c(C(N)=O)cn3C2CC2)C[C@@H](C)CN(C)[C@H](C)[C@H]2OC(=O)O[C@@]21C	4	128	64	> 256	4	1 (≈ 0.921 µM)	8 (≈ 7.37 µM)	64	2	>4	> 256	16	128	2	128 (≈ 118 µM)	64 (≈ 59 µM)	2	0.5	64
CC[C@H]1OC(=O)[C@H](C)[C@@H](OC(=O)Cc2ccccn2)[C@H](C)[C@@H](O[C@@H]2O[C@H](C)C[C@H](N(C)C)[C@H]2O)[C@](C)(OC(=O)CCN2CCN(c3cc4c(cc3F)c(=O)c(C(N)=O)cn4C3CC3)CC2)C[C@@H](C)CN(C)[C@H](C)[C@@H](O)[C@]1(C)O	4	128	64	> 256	8	0.5 (≈ 0.457 µM)	4 (≈ 3.66 µM)	128	1		> 256	16	> 256	2	128 (≈ 117 µM)	128 (≈ 117 µM)	2	0.25	128
CC[C@H]1OC(=O)[C@H](C)[C@@H](OC(=O)Cc2ccccn2)[C@H](C)[C@@H](O[C@@H]2O[C@H](C)C[C@H](N(C)C)[C@H]2O)[C@](C)(OC(=O)CCNCCC#Cc2ccc3[nH]ccc(=O)c3c2)C[C@@H](C)CN(C)[C@H](C)[C@@H](O)[C@]1(C)O	2	> 256	64	> 128	>8	0.25 (≈ 0.256 µM)	4 (≈ 4.1 µM)	256	2	>8	> 256	2	> 256	1	128 (≈ 131 µM)	> 16	2	0.25	16
CC[C@H]1OC(=O)[C@H](C)[C@@H](OC(=O)Cc2cccnc2)[C@H](C)[C@@H](O[C@@H]2O[C@H](C)C[C@H](N(C)C)[C@H]2O)[C@](C)(OC(=O)CCNCCC#Cc2ccc3c(c2)c(=O)c(C(N)=O)cn3C2CC2)C[C@@H](C)CN(C)[C@H](C)[C@H]2OC(=O)O[C@@]21C	4	128	64	> 256	2	2 (≈ 1.84 µM)	8 (≈ 7.37 µM)	64	2	>4	> 256	32	> 256	2	64 (≈ 59 µM)	64 (≈ 59 µM)	1	1	64
CC[C@H]1OC(=O)[C@H](C)[C@@H](OC(=O)Cc2ccccn2)[C@H](C)[C@@H](O[C@@H]2O[C@H](C)C[C@H](N(C)C)[C@H]2O)[C@](C)(OC(=O)CCNCCC#Cc2ccc3c(c2)c(=O)c(C(N)=O)cn3C2CC2)C[C@@H](C)CN(C)[C@H](C)[C@@H](O)[C@]1(C)O	4	> 256	64	> 256	4	0.5 (≈ 0.472 µM)	4 (≈ 3.78 µM)	256	1		> 256	32	> 256	1	64 (≈ 60.4 µM)	128 (≈ 121 µM)	1	0.5	128
CC[C@H]1OC(=O)[C@H](C)[C@@H](OC(=O)Cc2ccccn2)[C@H](C)[C@@H](O[C@@H]2O[C@H](C)C[C@H](N(C)C)[C@H]2O)[C@](C)(OC(=O)CCNCCC#Cc2ccc3c(c2)c(=O)c(C(N)=O)cn3CC)C[C@@H](C)CN(C)[C@H](C)[C@@H](O)[C@]1(C)O	2	> 256	16	> 256	>8	0.5 (≈ 0.477 µM)	2 (≈ 1.91 µM)	256	1	>8	> 256	8	> 256	4	16 (≈ 15.3 µM)	> 64	1	0.12	32
CC[C@H]1OC(=O)[C@H](C)[C@@H](OC(=O)Cc2ccccn2)[C@H](C)[C@@H](O[C@@H]2O[C@H](C)C[C@H](N(C)C)[C@H]2O)[C@](C)(OC(=O)CCN2CCN(c3cc4c(cc3F)c(=O)c(C(N)=O)cn4CC)CC2)C[C@@H](C)CN(C)[C@H](C)[C@@H](O)[C@]1(C)O	4	128	4	> 256	8	1 (≈ 0.924 µM)	8 (≈ 7.39 µM)	64	2		128 (≈ 118 µM)	16	128	2	4 (≈ 3.7 µM)	128 (≈ 118 µM)	1	0.5	128
CC[C@H]1OC(=O)[C@H](C)[C@@H](OC(=O)Cc2ccccn2)[C@H](C)[C@@H](O[C@@H]2O[C@H](C)C[C@H](N(C)C)[C@H]2O)[C@](C)(OC(=O)CCNCCC#Cc2ccc3c(c2)c(=O)c(C(=O)NC)cn3C2CC2)C[C@@H](C)CN(C)[C@H](C)[C@@H](O)[C@]1(C)O	4	256	64	> 256	4	1 (≈ 0.932 µM)	8 (≈ 7.45 µM)	256	2		> 256	32	> 256	2	128 (≈ 119 µM)	128 (≈ 119 µM)	2	0.5	> 256
CC[C@H]1OC(=O)[C@H](C)[C@@H](OC(=O)Cc2ccccn2)[C@H](C)[C@@H](O[C@@H]2O[C@H](C)C[C@H](N(C)C)[C@H]2O)[C@](C)(OC(=O)CCN2CCN(c3cc4c(cc3F)c(=O)c(C(=O)O)cn4C3CC3)CC2)C[C@@H](C)CN(C)[C@H](C)[C@H]2OC(=O)O[C@@]21C	4	> 256	8	> 256	>8	16 (≈ 14.3 µM)	16 (≈ 14.3 µM)	> 256	4		> 256	64	> 256	4	16 (≈ 14.3 µM)	> 256	2	4	> 256
